Results published in ChEMBL document CHEMBL1821661, “Design, synthesis, and biological evaluation of pyrazolopyrimidine-sulfonamides as potent multiple-mitotic kinase (MMK) inhibitors (part I)” (Bioorg Med Chem Lett, 2011).

How the values were obtained:
K562 = assay: Cell cycle arrest in human K562 cells assessed as accumulation of cells at G2/M phase after 24 hrs using propidium iodide by flow cytometry; assay type: functional, cell-based; conditions: K562, 24 h, read-out: IC50
Summary of the method: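 2 × 10⁴ K562 cells were exposed to varying compound concentrations for 24 h. Cells were stained with propidium iodide (50 µg/ml) in PBS containing 1% sodium citrate and 0.1% Triton X-100, and 5000 events were collected by flow cytometry. Cycle data were modelled by the Watson method. The minimum arrest concentration was taken where the G2:M peak ratio exceeded 1.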

HCT-116 [1] = assay: Cytotoxicity against human HCT116 cells assessed as growth inhibition at 0.01 to 10 uM after 5 days by MTS assay; assay type: functional, cell-based; conditions: HCT-116, 120 h
[2] = biological target: Cyclin-dependent kinase 1/cyclin B1 (Homo sapiens, UniProt P06493); assay: Inhibition of CDK1/Cyclin B assessed as phosphorylation of Z-lyte Peptide at […] by FRET assay; assay type: protein-complex assay
Summary of the method: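 Z-lyte FRET kinase assay. Kinase was at 3 nM final with a coumarin/fluorescein-labelled synthetic peptide substrate and ATP. Development-step cleavage of non-phosphorylated peptide disrupts FRET. % phosphorylation was calculated from the coumarin:fluorescein emission ratio, read at 445–520 nm. EC50s were obtained by curve fitting.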

Aurora kinase A = biological target: T1, Aurora kinase A (Homo sapiens, UniProt O14965); assay: Inhibition of Aurora kinase A assessed as phosphorylation of Lats2 substrate at […] by FRET assay
T1 sequence (O14965 whole entry): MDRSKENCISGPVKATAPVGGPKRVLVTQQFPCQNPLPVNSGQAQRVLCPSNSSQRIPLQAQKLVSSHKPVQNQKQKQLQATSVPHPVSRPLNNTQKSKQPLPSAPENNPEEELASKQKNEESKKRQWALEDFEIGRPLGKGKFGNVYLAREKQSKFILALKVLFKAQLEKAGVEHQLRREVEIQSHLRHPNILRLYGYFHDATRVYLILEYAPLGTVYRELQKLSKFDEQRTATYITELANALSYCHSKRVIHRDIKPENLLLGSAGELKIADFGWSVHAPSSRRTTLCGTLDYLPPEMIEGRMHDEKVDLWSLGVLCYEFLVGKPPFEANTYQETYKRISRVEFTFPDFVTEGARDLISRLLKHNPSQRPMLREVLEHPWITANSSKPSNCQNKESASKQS

Mus musculus = assay: Toxicity in nu/nu mouse xenografted with human HCT116 cells assessed as change in body weight at 15 to 30 mg/kg, […]; assay type: organism-based, HCT-116; parameters: dose 15-30 mg/kg, route intraperitoneal; conditions: in vivo, ip, 504 h
HCT-116 [3] = assay: Antitumor activity against human HCT116 cells xenografted in nu/nu mouse assessed as tumor growth inhibition at 15 to 30 mg/kg, ip for 21 days relative to control; assay type: functional; conditions: dose mg/kg 15-30, route intraperitoneal
[4] = Hepatic blood flow in mouse liver microsomes assessed as compound remaining at 1.0 uM pre incubated for 5 mins at pH 7.4 by LC/MS/MS analysis; assay type: ADME, Microsome; conditions: read-out: QH
Summary of the method: (§1)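 Liver microsomes at 1 mg/mL protein in 50 mM potassium phosphate, pH 7.4, with 2.5 mM NADPH. Compound was used at 1.0 µM final and pre-incubated 5 min at 37 °C before NADPH started the reaction. Samples were taken at 0, 5 and 30 min, quenched in acetonitrile, and filtered. Results are expressed as %Q_h (hepatic blood flow).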

Cytochrome P450 1A2 = biological target: T2, Cytochrome P450 1A2 (Homo sapiens, UniProt P05177); assay: Inhibition of CYP1A2; assay type: ADME
T2 sequence (P05177 whole entry): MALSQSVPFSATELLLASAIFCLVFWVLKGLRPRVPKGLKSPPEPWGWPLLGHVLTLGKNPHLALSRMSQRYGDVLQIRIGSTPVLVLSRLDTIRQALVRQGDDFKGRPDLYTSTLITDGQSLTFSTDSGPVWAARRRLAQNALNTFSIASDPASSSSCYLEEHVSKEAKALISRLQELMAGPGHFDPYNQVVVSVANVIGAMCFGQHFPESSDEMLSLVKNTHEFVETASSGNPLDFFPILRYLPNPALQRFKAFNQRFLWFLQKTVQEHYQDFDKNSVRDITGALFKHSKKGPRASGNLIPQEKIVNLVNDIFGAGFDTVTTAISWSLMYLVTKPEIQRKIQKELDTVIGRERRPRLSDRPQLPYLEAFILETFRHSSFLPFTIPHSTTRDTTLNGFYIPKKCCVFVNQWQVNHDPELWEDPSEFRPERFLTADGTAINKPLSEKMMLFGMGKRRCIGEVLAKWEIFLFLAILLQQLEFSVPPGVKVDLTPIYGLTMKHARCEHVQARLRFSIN

[5] = Hepatic blood flow in rat liver microsomes assessed as compound remaining at 1.0 uM pre incubated for 5 mins at pH 7.4 by LC/MS/MS analysis; assay type: ADME, Microsome; conditions: read-out: QH; summary of the method: as §1
[6] = Hepatic blood flow in human liver microsomes assessed as compound remaining at 1.0 uM pre incubated for 5 mins at pH 7.4 by LC/MS/MS analysis; assay type: ADME, Microsome; conditions: read-out: QH; summary of the method: as §1
Cytochrome P450 3A4 [7] = biological target: T3, Cytochrome P450 3A4 (Homo sapiens, UniProt P08684); assay: Inhibition of CYP3A4 using a fluorescent probe 7-benzyloxy-4(trifluoromethyl)-coumarin; assay type: ADME
Cytochrome P450 2D6 = Cytochrome P450 2D6 (Homo sapiens, UniProt P10635); assay: Inhibition of CYP2D6 using a fluorescent probe 3-[2-(N,N-diethyl-N-methylamino)ethyl]-7-methoxy-4methylcoumarin; assay type: ADME
Summary of the method: (§2)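 Fluorescent-probe CYP inhibition assay. Probes: 7-methoxy-4-trifluoromethylcoumarin for 2C9; 3-[2-(N,N-diethyl-N-methylamino)ethyl]-7-methoxy-4-methylcoumarin for 2D6.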

Cytochrome P450 3A4 [8] = biological target: T3, Cytochrome P450 3A4; assay: Inhibition of CYP3A4 using a fluorescent probe 7-benzyloxyquinoline; assay type: ADME
[9] = Apparent permeability from apical to basolateral side of the human Caco2 cells after 2 hrs; assay type: ADME, cell-based; conditions: Caco-2
Summary of the method: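 Caco-2 cells, passage 25–50, were grown on transwell inserts. They were washed and pre-incubated 30 min at 37 °C in HBSS with 25 mM HEPES and 1% DMSO. Compound was added to the apical chamber and apical-to-basolateral transport was measured after 2 h at 37 °C with gentle shaking.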

Cytochrome P450 2C19 = Cytochrome P450 2C19 (Homo sapiens, UniProt P33261); assay: Inhibition of CYP2C19; assay type: ADME
Cytochrome P450 2C9 = Cytochrome P450 2C9 (Homo sapiens, UniProt P11712); assay: Inhibition of CYP2C9 using a fluorescent probe 7-methoxy-4-trifluoromethylcoumarin; assay type: ADME; summary of the method: as §2
[10] = Efflux ratio of permeability in human Caco2 cells; assay type: ADME, cell-based; conditions: Caco-2
Summary of the method: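 Caco-2 bidirectional transport, passage 25–50, in HBSS/25 mM HEPES/1% DMSO after a 30 min pre-incubation at 37 °C. Compound was dosed apically (A–B) or basolaterally (B–A) and incubated 2 h at 37 °C with gentle shaking.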

hERG (KCNH2) = hERG (KCNH2) (Homo sapiens, UniProt Q12809); assay: Inhibition of human ERG up to 10 uM by patch clamp method
Sequence of hERG (KCNH2) (Q12809 whole entry): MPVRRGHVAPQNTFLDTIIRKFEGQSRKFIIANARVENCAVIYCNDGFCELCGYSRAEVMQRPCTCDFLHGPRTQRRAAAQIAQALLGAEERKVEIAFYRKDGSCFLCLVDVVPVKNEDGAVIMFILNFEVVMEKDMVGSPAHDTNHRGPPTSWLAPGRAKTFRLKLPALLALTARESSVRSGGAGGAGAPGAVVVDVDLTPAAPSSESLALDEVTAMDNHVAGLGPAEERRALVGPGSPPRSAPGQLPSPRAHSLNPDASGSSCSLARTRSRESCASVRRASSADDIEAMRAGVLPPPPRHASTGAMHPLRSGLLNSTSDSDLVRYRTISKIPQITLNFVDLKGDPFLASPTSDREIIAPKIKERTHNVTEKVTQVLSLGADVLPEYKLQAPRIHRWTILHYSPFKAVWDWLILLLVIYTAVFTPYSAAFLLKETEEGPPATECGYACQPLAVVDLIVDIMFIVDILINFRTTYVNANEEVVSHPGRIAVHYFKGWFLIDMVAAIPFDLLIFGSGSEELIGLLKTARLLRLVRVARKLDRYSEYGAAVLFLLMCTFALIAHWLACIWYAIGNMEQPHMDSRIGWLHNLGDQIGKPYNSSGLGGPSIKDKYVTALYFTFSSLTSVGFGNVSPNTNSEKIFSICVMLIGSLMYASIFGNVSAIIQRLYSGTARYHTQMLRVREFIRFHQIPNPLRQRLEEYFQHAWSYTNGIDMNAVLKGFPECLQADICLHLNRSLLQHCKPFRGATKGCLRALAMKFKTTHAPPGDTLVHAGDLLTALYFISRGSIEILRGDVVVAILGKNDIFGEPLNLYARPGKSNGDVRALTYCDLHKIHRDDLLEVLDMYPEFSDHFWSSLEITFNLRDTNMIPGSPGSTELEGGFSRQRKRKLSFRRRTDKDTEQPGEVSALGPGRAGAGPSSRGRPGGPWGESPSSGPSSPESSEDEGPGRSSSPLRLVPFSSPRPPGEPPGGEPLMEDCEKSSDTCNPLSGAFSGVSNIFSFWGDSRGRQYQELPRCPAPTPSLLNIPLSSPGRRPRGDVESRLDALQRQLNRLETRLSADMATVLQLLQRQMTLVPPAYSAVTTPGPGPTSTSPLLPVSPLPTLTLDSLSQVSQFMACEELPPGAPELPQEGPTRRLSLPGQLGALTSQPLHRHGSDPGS

T3 sequence (P08684 whole entry): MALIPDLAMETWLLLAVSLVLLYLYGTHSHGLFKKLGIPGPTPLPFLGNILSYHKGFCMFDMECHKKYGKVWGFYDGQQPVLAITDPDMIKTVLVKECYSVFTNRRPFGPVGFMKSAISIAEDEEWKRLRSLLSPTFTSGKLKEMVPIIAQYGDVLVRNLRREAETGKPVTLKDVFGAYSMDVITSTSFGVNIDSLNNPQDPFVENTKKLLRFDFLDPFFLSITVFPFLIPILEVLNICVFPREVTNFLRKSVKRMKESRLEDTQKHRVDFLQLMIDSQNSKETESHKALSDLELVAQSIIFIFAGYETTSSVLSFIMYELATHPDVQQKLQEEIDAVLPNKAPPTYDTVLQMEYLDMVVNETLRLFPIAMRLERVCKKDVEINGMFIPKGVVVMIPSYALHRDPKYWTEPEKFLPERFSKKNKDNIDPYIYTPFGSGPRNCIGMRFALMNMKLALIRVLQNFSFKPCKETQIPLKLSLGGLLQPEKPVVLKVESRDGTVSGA
Sequence of Cyclin-dependent kinase 1/cyclin B1 (P06493 whole entry): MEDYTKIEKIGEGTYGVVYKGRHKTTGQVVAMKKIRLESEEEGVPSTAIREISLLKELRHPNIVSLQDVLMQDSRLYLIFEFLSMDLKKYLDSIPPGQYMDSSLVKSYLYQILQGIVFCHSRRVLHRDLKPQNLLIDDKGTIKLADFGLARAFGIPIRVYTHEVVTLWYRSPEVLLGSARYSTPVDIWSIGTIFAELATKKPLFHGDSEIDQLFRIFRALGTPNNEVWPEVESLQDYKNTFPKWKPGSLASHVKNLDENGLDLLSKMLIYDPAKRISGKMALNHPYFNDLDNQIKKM
Sequence of Cyclin-dependent kinase 1/cyclin B1 (P14635 whole entry, further chain): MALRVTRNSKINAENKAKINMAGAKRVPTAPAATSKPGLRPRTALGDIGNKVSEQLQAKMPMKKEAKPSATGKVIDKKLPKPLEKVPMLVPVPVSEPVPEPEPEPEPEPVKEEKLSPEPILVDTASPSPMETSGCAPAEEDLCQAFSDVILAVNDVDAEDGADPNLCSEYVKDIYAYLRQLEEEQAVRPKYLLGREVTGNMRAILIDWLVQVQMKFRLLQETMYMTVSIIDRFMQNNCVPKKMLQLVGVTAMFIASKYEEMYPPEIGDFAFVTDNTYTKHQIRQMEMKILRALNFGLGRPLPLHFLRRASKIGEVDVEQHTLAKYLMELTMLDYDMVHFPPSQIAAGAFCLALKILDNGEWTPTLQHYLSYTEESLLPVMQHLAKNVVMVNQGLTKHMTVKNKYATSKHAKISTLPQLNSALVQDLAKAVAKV
Sequence of Cytochrome P450 2C19 (P33261 whole entry): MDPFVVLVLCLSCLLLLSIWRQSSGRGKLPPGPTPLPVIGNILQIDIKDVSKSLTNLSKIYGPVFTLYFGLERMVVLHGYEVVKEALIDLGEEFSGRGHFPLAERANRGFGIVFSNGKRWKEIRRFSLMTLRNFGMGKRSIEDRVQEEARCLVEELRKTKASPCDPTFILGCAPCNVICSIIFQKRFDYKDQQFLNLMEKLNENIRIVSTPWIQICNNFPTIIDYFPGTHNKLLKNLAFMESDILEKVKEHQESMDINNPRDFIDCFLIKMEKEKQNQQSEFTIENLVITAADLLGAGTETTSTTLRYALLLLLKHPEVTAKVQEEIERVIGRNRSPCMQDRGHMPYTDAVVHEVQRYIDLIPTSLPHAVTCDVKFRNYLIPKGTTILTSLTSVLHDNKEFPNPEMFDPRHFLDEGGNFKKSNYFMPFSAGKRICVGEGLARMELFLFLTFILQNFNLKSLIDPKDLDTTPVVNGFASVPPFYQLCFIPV
Sequence of Cytochrome P450 2D6 (P10635 whole entry): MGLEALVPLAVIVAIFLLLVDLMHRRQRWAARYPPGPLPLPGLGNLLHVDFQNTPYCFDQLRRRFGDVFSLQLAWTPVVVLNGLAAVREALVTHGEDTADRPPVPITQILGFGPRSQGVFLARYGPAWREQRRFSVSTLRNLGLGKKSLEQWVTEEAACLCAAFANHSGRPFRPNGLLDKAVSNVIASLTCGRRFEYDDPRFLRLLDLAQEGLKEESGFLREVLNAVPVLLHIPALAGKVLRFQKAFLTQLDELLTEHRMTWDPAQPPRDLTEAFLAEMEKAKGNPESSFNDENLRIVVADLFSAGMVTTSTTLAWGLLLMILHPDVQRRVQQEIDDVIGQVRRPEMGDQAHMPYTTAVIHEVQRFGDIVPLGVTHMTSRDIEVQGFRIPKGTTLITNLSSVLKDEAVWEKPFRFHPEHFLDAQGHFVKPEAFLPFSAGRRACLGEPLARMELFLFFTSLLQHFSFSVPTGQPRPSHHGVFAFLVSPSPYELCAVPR
Sequence of Cytochrome P450 2C9 (P11712 whole entry): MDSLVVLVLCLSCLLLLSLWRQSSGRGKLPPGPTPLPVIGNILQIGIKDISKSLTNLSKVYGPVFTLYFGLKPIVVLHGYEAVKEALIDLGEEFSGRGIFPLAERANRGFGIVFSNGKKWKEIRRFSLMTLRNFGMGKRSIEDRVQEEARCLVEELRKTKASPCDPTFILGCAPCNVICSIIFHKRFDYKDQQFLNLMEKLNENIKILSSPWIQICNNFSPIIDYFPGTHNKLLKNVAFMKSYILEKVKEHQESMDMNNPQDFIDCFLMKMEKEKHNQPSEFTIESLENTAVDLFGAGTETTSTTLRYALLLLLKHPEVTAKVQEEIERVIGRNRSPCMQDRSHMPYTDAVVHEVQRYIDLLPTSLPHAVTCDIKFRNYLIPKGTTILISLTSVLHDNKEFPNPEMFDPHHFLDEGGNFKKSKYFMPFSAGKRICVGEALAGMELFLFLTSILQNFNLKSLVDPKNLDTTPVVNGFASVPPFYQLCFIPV

| SMILES | Minimum G2/M arrest concentration (K562) [nM] | IC50 (HCT-116 [1]) [nM] | IC50 [2] [nM] | IC50 (Aurora kinase A) [nM] | other results |
| --- | --- | --- | --- | --- | --- |
| CS(=O)(=O)N(CCCN1CCOCC1)c1ccc(Nc2ncc3cnn(C4CCCCCC4)c3n2)cc1 | 100 | 170 | 5 | – | – |
| CS(=O)(=O)N(c1ccc(Nc2ncc3cnn(C4CCCCCC4)c3n2)nc1)S(C)(=O)=O | > 3000 | – | > 10000 | > 10000 | – |
| CS(=O)(=O)N(CCN1CCCC1)c1ccc(Nc2ncc3cnn(C4CCCCCC4)c3n2)cn1 | 1000 | 125 | 10 | 350 | – |
| CS(=O)(=O)N(CCO)c1ccc(Nc2ncc3cnn(C4CCCCCC4)c3n2)cn1 | 300 | 145 | 4 | 110 | – |
| CC(C)N(c1ccc(Nc2ncc3cnn(C4CCCCCC4)c3n2)cc1)S(C)(=O)=O | 300 | 240 | 90 | 5 | – |
| CS(=O)(=O)N(CCCO)c1ccc(Nc2ncc3cnn(C4CCCCCC4)c3n2)cc1 | 100 | 78 | 6 | 6 | – |
| CS(=O)(=O)N(Cc1ccncc1)c1ccc(Nc2ncc3cnn(C4CCCCCC4)c3n2)cc1 | 300 | 250 | 23 | 30 | – |
| CS(=O)(=O)N(Cc1ccncc1)c1ccc(Nc2ncc3cnn(C4CCCCCC4)c3n2)cn1 | 300 | 320 | 13 | 95 | – |
| CN(C)CCN(c1ccc(Nc2ncc3cnn(C4CCCCCC4)c3n2)cn1)S(C)(=O)=O | 300 | 220 | 10 | 260 | – |
| CS(=O)(=O)N(CCN)c1ccc(Nc2ncc3cnn(C4CCCCCC4)c3n2)cc1 | 100 | 60 | 5 | 20 | – |
| CS(=O)(=O)N(CCN1CCOCC1)c1ccc(Nc2ncc3cnn(C4CCCCCC4)c3n2)cc1 | 100 | 160 | 23 | 14 | Activity (Mus musculus): Non-toxic; growth inhibition (GI) (HCT-116 [3]): 50%; hepatic extraction ratio at 5 min, 1 µM [4]: 0.96; IC50 (Cytochrome P450 1A2): > 10000 nM; hepatic extraction ratio at 5 min, 1 µM [5]: 0.94; hepatic extraction ratio at 5 min, 1 µM [6]: 0.95; IC50 (Cytochrome P450 3A4 [7]): 40 nM; IC50 (Cytochrome P450 2D6): > 10000 nM; IC50 (Cytochrome P450 3A4 [8]): 40 nM; Papp A→B at 2 h [9]: 26.5 ×10⁻⁶ cm/s; IC50 (Cytochrome P450 2C19): 30 nM; IC50 (Cytochrome P450 2C9): 1 nM; efflux ratio [10]: 1.1; inhibition at up to 10 uM (hERG (KCNH2)): 40% |
| CS(=O)(=O)N(CCCN1CCCCC1)c1ccc(Nc2ncc3cnn(C4CCCCCC4)c3n2)cc1 | 100 | 92 | 6 | 9 | – |
| CS(=O)(=O)Nc1ccc(Nc2ncc3cnn(C4CCCCCC4)c3n2)cn1 | 300 | 210 | 7 | – | hepatic extraction ratio at 5 min, 1 µM [4]: 0.33; IC50 (Cytochrome P450 1A2): > 10000 nM; hepatic extraction ratio at 5 min, 1 µM [5]: 0.3; hepatic extraction ratio at 5 min, 1 µM [6]: 0.39; IC50 (Cytochrome P450 3A4 [7]): > 10000 nM; IC50 (Cytochrome P450 2D6): > 10000 nM; IC50 (Cytochrome P450 3A4 [8]): > 10000 nM; Papp A→B at 2 h [9]: 20.1 ×10⁻⁶ cm/s; IC50 (Cytochrome P450 2C19): > 10000 nM; IC50 (Cytochrome P450 2C9): > 10000 nM; efflux ratio [10]: 1.5; inhibition at up to 10 uM (hERG (KCNH2)): 6.5% |
| CS(=O)(=O)N(CCN1CCOCC1)c1ccc(Nc2ncc3cnn(C4CCCCCC4)c3n2)cn1 | 2000 | 500 | 31 | 150 | – |
| CS(=O)(=O)N(CCO)c1ccc(Nc2ncc3cnn(C4CCCCCC4)c3n2)cc1 | 30 | 77 | 5 | 13 | – |
| CS(=O)(=O)N(CCN)c1ccc(Nc2ncc3cnn(C4CCCCCC4)c3n2)cn1 | 300 | 119 | 3 | – | – |
